Data: ChEMBL document CHEMBL5715946 (Chem Biol, 2010)
Active and inactive are the calls of the source. The rule behind the calls is not given here.

target: Macrophage migration inhibitory factor (Rattus norvegicus) (UniProt P30904); assay: Binding affinity to MIF in Wistar rat isolated heart by silver staining based assay; format: tissue-based; conditions: not given
In short: (§1)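 BTZO-12-type sensor chip probed with rat heart protein; bound protein recovered by microrecovery elution, then identified by silver staining and by western blot with anti-MIF antibody.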
Target sequence in this assay (P30904 2-115 limits assumed): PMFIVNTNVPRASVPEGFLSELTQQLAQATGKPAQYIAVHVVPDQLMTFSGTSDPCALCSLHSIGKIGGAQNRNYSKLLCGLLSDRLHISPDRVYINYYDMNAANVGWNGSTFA

Structure (SMILES)	Activity
NCCCCCCNC(=O)c1cccc(-c2nc(=O)c3ccccc3s2)n1	Active

target: Macrophage migration inhibitory factor (Rattus norvegicus) (UniProt P30904); assay: Binding affinity to recombinant rat MIF expressed in Escherichia coli BL21 (DE3) by chromatography; conditions: not given
Target sequence in this assay (P30904 2-115 limits assumed): as above

Structure (SMILES)	Activity
Cc1cc(C)c2sc(-c3cccc(CCCOCCC(=O)O)n3)nc(=O)c2c1	inactive
O=C(O)CCOCCCc1cccc(-c2nc(=O)c3ccccc3s2)n1	Active
O=C(O)CCOCCCc1ccc(-c2nc(=O)c3ccccc3s2)nc1	Active
O=C(O)CCOCCCc1cccc(-c2nc(=O)c3cccnc3s2)n1	inactive
O=C(O)CCOCCCc1cccc(C2NC(=O)c3ccccc3S2)n1 (stereo not drawn)	inactive

tested on: Antioxidant response element; assay: Induction of ARE activity in serum-deprived neonatal Wistar rat cardiomyocytes assessed as increase in GST Ya expression up to 400 nM measured after 24 hrs by Western blot analysis; format: cell-based; conditions: Cardiomyocyte
In short: (§2)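 Neonatal rat cardiomyocytes exposed to samples or vehicle in M-199 with 1% penicillin-streptomycin, no serum, for 24 hr. GST Ya and HO-1 mRNA measured by real-time qPCR (mean ± SD, n = 3); protein by western blot with β-actin as control.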

Structure (SMILES)	Activity
Cc1cccc2c(=O)nc(-c3ccccn3)sc12	inactive
O=C(O)CCc1cccc(-c2nc(=O)c3ccccc3s2)n1	Active

tested on: Antioxidant response element; assay: Induction of rat ARE activity expressed in rat H9c2 cells assessed as increase in ARE luciferase activity measured after 24 hrs by steady-glo luciferase Assay; format: cell-based; conditions: not given
In short: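 H9c2 cells transiently transfected with pGL3-ARE-Luc or pGL3-mARE-Luc, compound exposure 24 hr, luciferase read by Steady-Glo. MEC2.0 is the concentration giving a doubling of luciferase activity. Mean ± SD, n = 4.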

Structure (SMILES)	MEC2	Activity
C[S@+]([O-])CCCCN=C=S	4.4 µM	
O=c1nc(-c2cccnc2)sc2ccccc12	0.8 µM	
Cc1cccc2c(=O)nc(-c3ccccn3)sc12	> 10 µM	
Cc1cc(C)c2sc(-c3ccccn3)nc(=O)c2c1	> 10 µM	
O=C(O)CCc1cccc(-c2nc(=O)c3ccccc3s2)n1	2.3 µM	Dose-Dependent Effect
NCCCCCCNC(=O)c1cccc(-c2nc(=O)c3ccccc3s2)n1	1.1 µM	
Cc1cc(C)c2sc(-c3cccc(CCCOCCC(=O)O)n3)nc(=O)c2c1	> 10 µM	
O=C(O)CCOCCCc1cccc(-c2nc(=O)c3ccccc3s2)n1	2.2 µM	
O=C(O)CCOCCCc1ccc(-c2nc(=O)c3ccccc3s2)nc1	1.6 µM	
Cc1cccc2c(=O)nc(-c3cccc(C(=O)NCCCCCCN)n3)sc12	> 10 µM	
O=C1NC(c2ccccn2)Sc2ccccc21 (stereo not drawn) [BTZO-4]	> 10 µM	
CCCCC/C=C/C=C1/C(=O)C=C[C@@H]1C/C=C\CCCC(=O)O	7.3 µM	
O=c1nc(-c2ccccn2)sc2ncccc12	> 10 µM	
CC(C)(C)c1cc(O)ccc1O [E319]	5.7 µM	
COC(=O)CC1CC(c2ccc(O)cc2)=NO1 (stereo not drawn)	> 30 µM	
O=C(O)CCOCCCc1cccc(-c2nc(=O)c3cccnc3s2)n1	> 10 µM	
O=C(O)CCOCCCc1cccc(C2NC(=O)c3ccccc3S2)n1 (stereo not drawn)	> 10 µM	

target: Macrophage migration inhibitory factor (Rattus norvegicus) (UniProt P30904); assay: Inhibition of [3H]-BTZO-1 binding to recombinant rat C-terminal His-tagged MIF expressed in Escherichia coli BL21 (DE3) measured after 3 hrs by SPA; conditions: not given
Target sequence in this assay (P30904 whole entry, looked up): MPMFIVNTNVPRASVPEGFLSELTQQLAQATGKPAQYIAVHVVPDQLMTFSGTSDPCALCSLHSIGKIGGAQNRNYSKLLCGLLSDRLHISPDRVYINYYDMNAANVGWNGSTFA

Structure (SMILES)	IC50
CCCCC/C=C/C=C1/C(=O)C=C[C@@H]1C/C=C\CCCC(=O)O	3.6 µM
CC(C)(C)c1cc(O)ccc1O [E319]	1.1 µM
C[S@@+]([O-])CCCCN=C=S [L-SULFORAPHANE]	25 µM

tested on: Antioxidant response element; assay: Induction of rat ARE activity expressed in MIF-stimulated rat H9c2 cells assessed as increase in ARE luciferase activity at 1 uM measured after 24 hrs by steady-glo luciferase Assay; format: cell-based; conditions: not given
In short: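 H9c2 cells transiently transfected with pGL3-ARE-Luc (rat GST Ya ARE) or mutant-ARE control plasmid, then treated with rMIF with or without 1 μM compound for 24 hr. Luciferase by Steady-Glo; mean ± SD, n = 4.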

Structure (SMILES)	Activity
Cc1cccc2c(=O)nc(-c3ccccn3)sc12	inactive

target: Macrophage migration inhibitory factor (Rattus norvegicus) (UniProt P30904); assay: Inhibition of recombinant rat MIF expressed in Escherichia coli BL21 (DE3) assessed as reduction in tautomerase activity at 30 uM using L-dopachrome carboxy-methyl ester as substrate by spectrophotometry relative to control; conditions: not given
In short: (§3)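 Purified recombinant rat MIF tautomerase assayed with purified L-dopachrome carboxy-methyl ester as substrate in pH 6.0 buffer; rate taken over the initial 30 s. Mean ± SD, n = 4.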
Target sequence in this assay (P30904 2-115 limits assumed): as the sequence (P30904 2-115 limits assumed) above

Structure (SMILES)	inhibition
O=c1nc(-c2cccnc2)sc2ccccc12	12%
Cc1cccc2c(=O)nc(-c3ccccn3)sc12	6%
O=C(O)CCc1cccc(-c2nc(=O)c3ccccc3s2)n1	14%
O=C1NC(c2ccccn2)Sc2ccccc21 (stereo not drawn) [BTZO-4]	3%
O=c1nc(-c2ccccn2)sc2ncccc12	5%
COC(=O)CC1CC(c2ccc(O)cc2)=NO1 (stereo not drawn)	30%

tested on: Antioxidant response element; assay: Induction of ARE activity in serum-deprived neonatal Wistar rat cardiomyocytes assessed as increase in HO-1 mRNA level up to 3 uM measured after 24 hrs by RT-qPCR analysis; format: cell-based; conditions: Cardiomyocyte; in short: as §2

Structure (SMILES)	Activity
O=C(O)CCc1cccc(-c2nc(=O)c3ccccc3s2)n1	Active

tested on: Antioxidant response element; assay: Induction of ARE activity in serum-deprived neonatal Wistar rat cardiomyocytes assessed as increase in HO-1 expression up to 400 nM measured after 24 hrs by Western blot analysis; format: cell-based; conditions: Cardiomyocyte; in short: as §2

Structure (SMILES)	Activity
Cc1cccc2c(=O)nc(-c3ccccn3)sc12	inactive
O=C(O)CCc1cccc(-c2nc(=O)c3ccccc3s2)n1	Active

target: Macrophage migration inhibitory factor (Rattus norvegicus) (UniProt P30904); assay: Inhibition of [3H]-BTZO-1 binding to recombinant rat C-terminal His-tagged MIF expressed in Escherichia coli BL21 (DE3) at 100 uM measured after 3 hrs by SPA relative to control; conditions: not given
Target sequence in this assay (P30904 whole entry, looked up): as the sequence (P30904 whole entry, looked up) above

Structure (SMILES)	inhibition
COC(=O)CC1CC(c2ccc(O)cc2)=NO1 (stereo not drawn)	12%

target: Macrophage migration inhibitory factor (Rattus norvegicus, UniProt P30904); assay: Inhibition of recombinant rat MIF expressed in Escherichia coli BL21 (DE3) assessed as reduction in tautomerase activity using L-dopachrome carboxy-methyl ester as substrate by spectrophotometry; conditions: not given; in short: as §3
Sequence (P30904 2-115 limits assumed): as the sequence (P30904 2-115 limits assumed) above

Structure (SMILES)	IC50
CCCCC/C=C/C=C1/C(=O)C=C[C@@H]1C/C=C\CCCC(=O)O	3.7 µM
CC(C)(C)c1cc(O)ccc1O [E319]	> 30 µM
COC(=O)CC1CC(c2ccc(O)cc2)=NO1 (stereo not drawn)	68 µM
C[S@@+]([O-])CCCCN=C=S [L-SULFORAPHANE]	4.4 µM

target: Macrophage migration inhibitory factor (Rattus norvegicus) (UniProt P30904); assay: Induction of MIF-stimulated ARE activity in rat H9c2 cells assessed as increase in GST Ya expression at 3 uM incubated for 24 hrs by RT-qPCR analysis; format: cell-based; conditions: not given
Target sequence in this assay (P30904 2-115 limits assumed): as above

Structure (SMILES)	Activity
Cc1cccc2c(=O)nc(-c3ccccn3)sc12	inactive

target: Macrophage migration inhibitory factor (Rattus norvegicus) (UniProt P30904); assay: Induction of MIF-stimulated ARE activity in rat H9c2 cells assessed as increase in HO-1 expression at 3 uM incubated for 6 hrs by RT-qPCR analysis; format: cell-based; conditions: not given
Target sequence in this assay (P30904 2-115 limits assumed): as above

Structure (SMILES)	Activity
Cc1cccc2c(=O)nc(-c3ccccn3)sc12	inactive

target: Macrophage migration inhibitory factor (Rattus norvegicus) (UniProt P30904); assay: Binding affinity to rat C-terminal His-tagged MIF expressed in Escherichia coli BL21 (DE3) by SPR analysis; conditions: not given
In short: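 Sensor chip carrying immobilized BTZO-12; MIF (wild type or point mutants) passed over it and specific binding monitored by surface plasmon resonance.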
Target sequence in this assay (P30904 2-115 limits assumed): as above

Structure (SMILES)	Activity
NCCCCCCNC(=O)c1cccc(-c2nc(=O)c3ccccc3s2)n1	Active
Cc1cccc2c(=O)nc(-c3cccc(C(=O)NCCCCCCN)n3)sc12	inactive

tested on: Antioxidant response element; assay: Induction of ARE activity in serum-deprived neonatal Wistar rat cardiomyocytes assessed as increase in GST Ya mRNA level up to 3 uM measured after 24 hrs by RT-qPCR analysis; format: cell-based; conditions: Cardiomyocyte; in short: as §2

Structure (SMILES)	Activity
O=C(O)CCc1cccc(-c2nc(=O)c3ccccc3s2)n1	Active

tested on: Rattus norvegicus; assay: Cardioprotective effect against ischemia reperfusion injury in Wistar rat myocardial infarction model assessed as area at risk at 10 mg/kg, ip administered 1 hr prior to LAD occlusion and 2 and 8 hr after reperfusion and measured after 24 hrs by Evans blue dye based assay (reference value: 46 +/- 3%); format: functional; conditions: time 25 hrs
In short: (§4)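 Anaesthetized rats; LAD coronary occlusion 25 min followed by 24 hr reperfusion. Compound 10 mg/kg i.p. given 1 hr before occlusion and 2 and 8 hr after reperfusion; vehicle controls, n = 13. Area at risk given as % of LV, infarct size as % of area at risk. Mean ± SEM.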

Structure (SMILES)	Activity
O=C(O)CCc1cccc(-c2nc(=O)c3ccccc3s2)n1	48%

target: Macrophage migration inhibitory factor (Rattus norvegicus) (UniProt P30904); assay: Binding affinity to MIF in Wistar rat isolated heart by Western blot analysis; format: tissue-based; conditions: not given; in short: as §1

Structure (SMILES)	Activity
NCCCCCCNC(=O)c1cccc(-c2nc(=O)c3ccccc3s2)n1	Active

tested on: Rattus norvegicus; assay: Cardioprotective effect against ischemia reperfusion injury in Wistar rat myocardial infarction model assessed as reduction in infarct size at 10 mg/kg, ip administered 1 hr prior to LAD occlusion and 2 and 8 hr after reperfusion and measured after 24 hrs by Evans blue dye based assay relative to control; format: functional; set-up: scale not given: the % may be the effect or the level left; conditions: time 25 hrs; in short: as §4

Structure (SMILES)	Activity
O=C(O)CCc1cccc(-c2nc(=O)c3ccccc3s2)n1	45%

tested on: Cardiac muscle cell; assay: Cytoprotective activity against serum deprivation-induced neonatal Wistar rat cardiomyocyte death assessed as increase in cell viability measured after 4 days by WST-8 assay; format: functional; conditions: time 4 day
In short: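 Primary neonatal rat cardiomyocytes were isolated by proteinase digestion, with preplating to remove adherent non-myocytes. Death was induced by serum deprivation at low density (3×10^5 cells/ml) for 4 days with compound present. Viability was read by WST-8. MEC1.5 is the concentration giving a 50% rise in viability. n = 3.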

Structure (SMILES)	MEC1.5
O=c1nc(-c2cccnc2)sc2ccccc12	39 nM
Cc1cccc2c(=O)nc(-c3ccccn3)sc12	>1000 nM
Cc1cc(C)c2sc(-c3ccccn3)nc(=O)c2c1	>1000 nM
O=C(O)CCc1cccc(-c2nc(=O)c3ccccc3s2)n1	39 nM
Cc1c(C)c2c(c(C)c1O)CCC(C)(C(=O)O)O2 (stereo not drawn) [TROLOX]	160000 nM
Cc1cc(C)c2sc(-c3cccc(CCCOCCC(=O)O)n3)nc(=O)c2c1	>1000 nM
O=C(O)CCOCCCc1cccc(-c2nc(=O)c3ccccc3s2)n1	53 nM
O=C(O)CCOCCCc1ccc(-c2nc(=O)c3ccccc3s2)nc1	39 nM
O=C1NC(c2ccccn2)Sc2ccccc21 (stereo not drawn) [BTZO-4]	>1000 nM
O=c1nc(-c2ccccn2)sc2ncccc12	>1000 nM
O=C(O)CCOCCCc1cccc(-c2nc(=O)c3cccnc3s2)n1	>1000 nM
O=C(O)CCOCCCc1cccc(C2NC(=O)c3ccccc3S2)n1 (stereo not drawn)	>1000 nM

target: Macrophage migration inhibitory factor (Rattus norvegicus) (UniProt P30904); assay: Binding affinity to MIF in Wistar rat isolated heart by chromatography; format: tissue-based; conditions: not given

Structure (SMILES)	Activity
O=C(O)CCOCCCc1cccc(-c2nc(=O)c3ccccc3s2)n1	Active
O=C(O)CCOCCCc1ccc(-c2nc(=O)c3ccccc3s2)nc1	Active

target: Macrophage migration inhibitory factor (Rattus norvegicus) (UniProt P30904); assay: Binding affinity to MIF in Wistar rat isolated heart by SPR analysis; format: tissue-based; conditions: not given; in short: as §1

Structure (SMILES)	Activity
NCCCCCCNC(=O)c1cccc(-c2nc(=O)c3ccccc3s2)n1	Active
Cc1cccc2c(=O)nc(-c3cccc(C(=O)NCCCCCCN)n3)sc12	inactive
